Laboratory results as given in ChEMBL document CHEMBL1629614, “Inhibition of methionyl-tRNA synthetase by REP8839 and effects of resistance mutations on enzyme activity” (Antimicrob Agents Chemother, 2009).
Positions count from the first letter of the chain named. Numbers in names are those of the source.

What was measured:
[1] = compound: C=C(F)c1sc(CNCCCNc2cc(=O)c3ccccc3[nH]2)c(C)c1Br; test: Activity of streptococcus aureus MetRS G223C mutant by scintillation proximity assay in presence of tRNA; settings: Staphylococcus aureus
[2] = compound: C=C(F)c1sc(CNCCCNc2cc(=O)c3ccccc3[nH]2)c(C)c1Br; test: Ratio of Kcat to Km for Staphylococcus aureus MetRS G223C mutant in presence of tRNA
How it was run: (§1)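 Purified recombinant S. aureus MetRS was assayed by tRNA aminoacylation at 30°C for 1 to 7.5 min to obtain initial rates. Buffer was Tris pH 8.0 with Mg acetate, 2.5 mM ATP, KCl, DTT, BSA, [3H]methionine and crude E. coli tRNA. Reactions were EDTA-stopped, and charged tRNA was read by scintillation proximity with polylysine beads at pH 2.0.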

[3] = compound: C=C(F)c1sc(CNCCCNc2cc(=O)c3ccccc3[nH]2)c(C)c1Br; test: Activity of Staphylococcus aureus MetRS G223C mutant by ATP:PPi exchange assay in presence of ATP
How it was run: (§2)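 Purified S. aureus MetRS (wild type or mutant; E. coli-expressed, ammonium sulfate cut, anion exchange) at 30 nM. ATP:PPi exchange at 30°C in 100 mM Tris-HCl pH 8.0, 5–10 mM Mg acetate, 80 mM KCl, 2.5 mM DTT, [32P]PPi plus cold PPi equal to ATP. Quenched with EDTA over 1–10 min, PEI-cellulose TLC, phosphorimager. Initial velocities versus varied ATP or methionine fit to Michaelis-Menten.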

[4] = compound: C=C(F)c1sc(CNCCCNc2cc(=O)c3ccccc3[nH]2)c(C)c1Br; test: Ratio of Kcat to Km for Staphylococcus aureus MetRS G223C mutant in presence of ATP
How it was run: (§3)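 Purified recombinant S. aureus MetRS (30 nM) was assayed by ATP:PPi exchange at 30°C in Tris pH 8.0 with Mg acetate, KCl and DTT. [32P]PPi was matched to ATP, and ATP or methionine was varied. Time points from 1 to 10 min were quenched with EDTA, separated by PEI-cellulose TLC and read by phosphorimager. Initial rates were fitted to Michaelis-Menten.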

[5] = compound: C=C(F)c1sc(CNCCCNc2cc(=O)c3ccccc3[nH]2)c(C)c1Br; test: Ratio of Kcat to Km for Staphylococcus aureus MetRS G223C mutant in presence of methionine; how it was run: as §3
[6] = compound: C=C(F)c1sc(CNCCCNc2cc(=O)c3ccccc3[nH]2)c(C)c1Br; test: Activity of Staphylococcus aureus MetRS G223C mutant by ATP:PPi exchange assay in presence of methionine; how it was run: as §2
[7] = compound: C=C(F)c1sc(CNCCCNc2cc(=O)c3ccccc3[nH]2)c(C)c1Br; test: Activity of Staphylococcus aureus MetRS G54S mutant by ATP:PPi exchange assay in presence of ATP; how it was run: as §2
[8] = compound: C=C(F)c1sc(CNCCCNc2cc(=O)c3ccccc3[nH]2)c(C)c1Br; test: Ratio of Kcat to Km for Staphylococcus aureus MetRS G54S mutant in presence of ATP; how it was run: as §3
[9] = compound: C=C(F)c1sc(CNCCCNc2cc(=O)c3ccccc3[nH]2)c(C)c1Br; test: Activity of streptococcus aureus MetRS G54S mutant by scintillation proximity assay in presence of tRNA; settings: Staphylococcus aureus
[10] = compound: C=C(F)c1sc(CNCCCNc2cc(=O)c3ccccc3[nH]2)c(C)c1Br; test: Activity of Staphylococcus aureus MetRS G54S mutant by ATP:PPi exchange assay in presence of methionine; how it was run: as §2
[11] = compound: C=C(F)c1sc(CNCCCNc2cc(=O)c3ccccc3[nH]2)c(C)c1Br; test: Ratio of Kcat to Km for Staphylococcus aureus MetRS G54S mutant in presence of methionine; how it was run: as §3
[12] = compound: C=C(F)c1sc(CNCCCNc2cc(=O)c3ccccc3[nH]2)c(C)c1Br; test: Ratio of Kcat to Km for Staphylococcus aureus MetRS G54S mutant in presence of tRNA; how it was run: as §1
[13] = compound: C=C(F)c1sc(CNCCCNc2cc(=O)c3ccccc3[nH]2)c(C)c1Br; test: Ratio of Kcat to Km for Staphylococcus aureus MetRS A247E mutant in presence of ATP; how it was run: as §3
[14] = compound: C=C(F)c1sc(CNCCCNc2cc(=O)c3ccccc3[nH]2)c(C)c1Br; test: Activity of Staphylococcus aureus MetRS A247E mutant by ATP:PPi exchange assay in presence of ATP; how it was run: as §2
[15] = compound: C=C(F)c1sc(CNCCCNc2cc(=O)c3ccccc3[nH]2)c(C)c1Br; test: Ratio of Kcat to Km for Staphylococcus aureus MetRS A247E mutant in presence of methionine; how it was run: as §3
[16] = compound: C=C(F)c1sc(CNCCCNc2cc(=O)c3ccccc3[nH]2)c(C)c1Br; test: Activity of streptococcus aureus MetRS A247E mutant by scintillation proximity assay in presence of tRNA; settings: Staphylococcus aureus
[17] = compound: C=C(F)c1sc(CNCCCNc2cc(=O)c3ccccc3[nH]2)c(C)c1Br; test: Ratio of Kcat to Km for Staphylococcus aureus MetRS A247E mutant in presence of tRNA; how it was run: as §1
[18] = compound: C=C(F)c1sc(CNCCCNc2cc(=O)c3ccccc3[nH]2)c(C)c1Br; test: Activity of Staphylococcus aureus MetRS A247E mutant by ATP:PPi exchange assay in presence of methionine; how it was run: as §2
[19] = compound: C=C(F)c1sc(CNCCCNc2cc(=O)c3ccccc3[nH]2)c(C)c1Br; test: Ratio of Kcat to Km for Staphylococcus aureus MetRS I57N mutant in presence of ATP; how it was run: as §3
[20] = compound: C=C(F)c1sc(CNCCCNc2cc(=O)c3ccccc3[nH]2)c(C)c1Br; test: Activity of Staphylococcus aureus MetRS I57N mutant by ATP:PPi exchange assay in presence of ATP; how it was run: as §2
[21] = compound: C=C(F)c1sc(CNCCCNc2cc(=O)c3ccccc3[nH]2)c(C)c1Br; test: Ratio of Kcat to Km for Staphylococcus aureus MetRS I57N mutant in presence of tRNA; how it was run: as §1
[22] = compound: C=C(F)c1sc(CNCCCNc2cc(=O)c3ccccc3[nH]2)c(C)c1Br; test: Ratio of Kcat to Km for Staphylococcus aureus MetRS I57N mutant in presence of methionine; how it was run: as §3
[23] = compound: C=C(F)c1sc(CNCCCNc2cc(=O)c3ccccc3[nH]2)c(C)c1Br; test: Activity of streptococcus aureus MetRS I57N mutant by scintillation proximity assay in presence of tRNA; settings: Staphylococcus aureus
[24] = compound: C=C(F)c1sc(CNCCCNc2cc(=O)c3ccccc3[nH]2)c(C)c1Br; test: Activity of Staphylococcus aureus MetRS I57N mutant by ATP:PPi exchange assay in presence of methionine; how it was run: as §2
[25] = compound: C=C(F)c1sc(CNCCCNc2cc(=O)c3ccccc3[nH]2)c(C)c1Br; test: Activity of Haemophilus influenzae MetRS by ATP:PPi exchange assay in presence of ATP
[26] = compound: C=C(F)c1sc(CNCCCNc2cc(=O)c3ccccc3[nH]2)c(C)c1Br; test: Activity of Haemophilus influenzae MetRS by ATP:PPi exchange assay in presence of methionine

B1: Methionine--tRNA ligase (Staphylococcus aureus subsp. aureus MW2), Q8NY00 G223C (protein)
chain: MAKETFYITTPIYYPSGNLHIGHAYSTVAGDVIARYKRMQGYDVRYLTGTDEHGQKIQEKAQKAGKTEIEYLDEMIAGIKQLWAKLEISNDDFIRTTEERHKHVVEQVFERLLKQGDIYLGEYEGWYSVPDETYYTESQLVDPQYENGKIIGGKSPDSGHEVELVKEESYFFNISKYTDRLLEFYDQNPDFIQPPSRKNEMINNFIKPGLADLAVSRTSFNWCVHVPSNPKHVVYVWIDALVNYISALGYLSDDESLFNKYWPADIHLMAKEIVRFHSIIWPILLMALDLPLPKKVFAHGWILMKDGKMSKSKGNVVDPNILIDRYGLDATRYYLMRELPFGSDGVFTPEAFVERTNFDLANDLGNLVNRTISMVNKYFDGELPAYQGPLHELDEEMEAMALETVKSYTESMESLQFSVALSTVWKFISRTNKYIDETTPWVLAKDDSQKDMLGNVMAHLVENIRYAAVLLRPFLTHAPKEIFEQLNINNPQFMEFSSLEQYGVLTESIMVTGQPKPIFPRLDSEAEIAYIKESMQPPATEEEKEEIPSKPQIDIKDFDKVEIKAATIINAEHVKKSDKLLKIQVDLDSEQRQIVSGIAKFYTPDDIIGKKVAVVTNLKPAKLMGQKSEGMILSAEKDGVLTLVSLPSAIPNGAVIK
**Q.** What does the source list for B1?
**A.** Km [1]: 2.5 µM; kcat [1]: 0.037 s⁻¹; kcat/Km [2]: 0.015 µM⁻¹ s⁻¹; Km [3]: 750 µM; kcat/Km [4]: 0.013 µM⁻¹ s⁻¹; kcat/Km [5]: 0.01 µM⁻¹ s⁻¹; Km [6]: 680 µM; kcat [6]: 10 s⁻¹

B2: Methionine--tRNA ligase (Staphylococcus aureus subsp. aureus MW2), Q8NY00 G54S (protein)
chain: B1 chain with G54S, C223G
**Q.** With B2 as the protein, how does the Km [7] read?
**A.** 500 µM

**Q.** And the kcat/Km [8]?
**A.** 0.01 µM⁻¹ s⁻¹

**Q.** What about the Km [9] of the same protein?
**A.** 0.27 µM

**Q.** What about the kcat [9] of the same protein?
**A.** 0.009 s⁻¹

**Q.** And the Km [10]?
**A.** 75 µM

**Q.** What about the kcat [10] of the same protein?
**A.** 5 s⁻¹

**Q.** What about the kcat/Km [11] of the same protein?
**A.** 0.07 µM⁻¹ s⁻¹

**Q.** What about the kcat/Km [12] of the same protein?
**A.** 0.033 µM⁻¹ s⁻¹

B3: Methionine--tRNA ligase (Staphylococcus aureus subsp. aureus MW2), Q8NY00 A247E (protein)
chain: B1 chain with C223G, A247E
**Q.** For B3, which kcat/Km [13] is on record?
**A.** 0.01 µM⁻¹ s⁻¹

**Q.** And the Km [14]?
**A.** 1140 µM

**Q.** And the kcat/Km [15]?
**A.** 0.05 µM⁻¹ s⁻¹

**Q.** And the Km [16]?
**A.** 1.3 µM

**Q.** What about the kcat [16] of the same protein?
**A.** 0.057 s⁻¹

**Q.** What about the kcat/Km [17] of the same protein?
**A.** 0.044 µM⁻¹ s⁻¹

**Q.** And the Km [18]?
**A.** 220 µM

**Q.** And the kcat [18]?
**A.** 11 s⁻¹

B4: Methionine--tRNA ligase (Staphylococcus aureus subsp. aureus MW2), Q8NY00 I57N (protein)
chain: B1 chain with I57N, C223G
**Q.** B4 was tested. Which kcat/Km [19] did it give?
**A.** 0.017 µM⁻¹ s⁻¹

**Q.** What about the Km [20] of the same protein?
**A.** 820 µM

**Q.** What about the kcat/Km [21] of the same protein?
**A.** 0.025 µM⁻¹ s⁻¹

**Q.** What about the kcat/Km [22] of the same protein?
**A.** 0.56 µM⁻¹ s⁻¹

**Q.** And the Km [23]?
**A.** 0.93 µM

**Q.** And the kcat [23]?
**A.** 0.023 s⁻¹

**Q.** And the Km [24]?
**A.** 25 µM

**Q.** What about the kcat [24] of the same protein?
**A.** 14 s⁻¹

B5: Methionine--tRNA ligase (Haemophilus influenzae (strain ATCC 51907 / DSM 11121 / KW20 / Rd)), P43828 (protein)
chain: MTTQPRKILVTCALPYANGAIHLGHMLEHIQADIWVRFQRMRGNKIHFVCADDAHGTPIMLNADKLGITPEELIAKAKADHIRDFAGFNISFDNYHSTHSEENKQLTAEIYNKLKANGFIKSKVISQLFDPEKNMFLPDRFVKGTCPKCKAEDQYGDNCEVCASTYSPMDLINPRSAVSGTTPIVKESEHFFFDLPAFEGMLKEWTRSGSLQSEIANKMQEWFESDLQQWDISRDAPYFGFEIPGAKDKFFYVWLDAPIGYMASFKNLCNREGIDFNEFWAEGSDAELYHFIGKDIVYFHSLFWPAMLEGSGYRKPTNVFAHGYVTVDGAKMSKSRGTFIQASTYLNHIDPECLRYYYAAKLNDRIEDLDFNLEDFVQRVNTDIVNKLVNLASRNAGFIAKRFEGKLADKLEDKSLFAEFTAQAEQIAAYYESREYNKTIREIMALTDKANKYIDEKAPWVIAKEEGKEAELQAVCSMGIELFRVLMSYLKPVLPKLAERAETFLQAELRWDNIHQPLLGHTLAPFKALFSRLEKKQIDAVVEETKALFAAANKAAEKTEAKPTALSAVEPIAETITIDDFAKLDMRVAKVLKCEAVPESNKLLRFELDLGDHTRQVFSGIKAAYNKPEELEGRFVIMVANLAPRKMKFGVSEGMILSAGTGGSDLFLLSADSGVTAGMQVK
**Q.** For B5, which Km [25] is on record?
**A.** 1200 µM

**Q.** And the Km [26]?
**A.** 250 µM
